Measurements as given in article PMC9476207 (ACS Omega, 2022).

Assays:
Assay in all cases: NCI-60 single-dose antiproliferative screen
Type in all cases: cell-based
[1] = tested on: TK-10; conditions: Homo sapiens, TK-10, 48 h, read-out: growth percent
How it was run: (§1)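 Cells grown in RPMI 1640 with 5% FBS and 2 mM L-glutamine, plated and held 24 h at 37 °C; time-zero plates TCA-fixed. DMSO stocks were diluted in gentamicin-containing medium to a final 10^-5 M, with a DMSO-only control. Exposure 48 h, 5% CO2. Adherent cells TCA-fixed 1 h at 4 °C, stained with 0.4% SRB, solubilised in 10 mM Trizma base, read at 515 nm. Growth percent derived from ODtzero, ODtest and ODctrl.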

[2] = tested on: COLO205; conditions: Homo sapiens, COLO 205, 48 h, read-out: growth percent
How it was run: (§2)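 NCI-60 protocol. Lines were grown in RPMI 1640 with 5% FBS and 2 mM L-glutamine, plated and incubated 24 h at 37 °C; time-zero plates were TCA-fixed. The test compound was dissolved in DMSO, diluted in medium with 50 μg/mL gentamicin and given once at a final 10^-5 M (DMSO control) for 48 h. Cells were fixed with cold TCA (1 h, 4 °C) and stained with 0.4% SRB in 1% acetic acid for 10 min. Dye was dissolved in 10 mM Trizma base and read at 515 nm. Growth percent was calculated from time-zero, test and control ODs.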

[3] = tested on: SF-539; conditions: Homo sapiens, SF-539, 48 h, read-out: growth percent
How it was run: as §1

[4] = tested on: SK-OV-3; conditions: Homo sapiens, SK-OV-3, 48 h, read-out: growth percent
How it was run: as §1

[5] = tested on: SK-MEL-5; conditions: Homo sapiens, SK-MEL-5, 48 h, read-out: growth percent
How it was run: as §1

[6] = tested on: NCI-H226; conditions: Homo sapiens, NCI-H226, 48 h, read-out: growth percent
How it was run: as §2

[7] = tested on: UACC-62; conditions: Homo sapiens, UACC-62, 48 h, read-out: growth percent
How it was run: as §1

[8] = tested on: RPMI-8226; conditions: Homo sapiens, RPMI-8226, 48 h, read-out: growth percent
How it was run: as §2

[9] = tested on: SK-MEL-28; conditions: Homo sapiens, SK-MEL-28, 48 h, read-out: growth percent
How it was run: as §1

[10] = tested on: CCRF-CEM; conditions: Homo sapiens, 48 h, read-out: growth percent
How it was run: as §2

[11] = tested on: OVCAR-5; conditions: Homo sapiens, OVCAR-5, 48 h, read-out: growth percent
How it was run: as §2

[12] = tested on: NCI/ADR-RES; conditions: Homo sapiens, 48 h, read-out: growth percent
How it was run: as §2

[13] = tested on: NCI-H23; conditions: Homo sapiens, NCI-H23, 48 h, read-out: growth percent
How it was run: as §2

[14] = tested on: HCC-2998; conditions: Homo sapiens, HCC 2998, 48 h, read-out: growth percent
How it was run: as §2

[15] = tested on: DU-145; conditions: Homo sapiens, DU-145, 48 h, read-out: growth percent
How it was run: as §2

[16] = tested on: MALME-3M; conditions: Homo sapiens, 48 h, read-out: growth percent
How it was run: as §2

[17] = tested on: KM12; conditions: Homo sapiens, KM12, 48 h, read-out: growth percent
How it was run: as §2

[18] = tested on: MDA-MB-435; conditions: Homo sapiens, MDA-MB-435, 48 h, read-out: growth percent
How it was run: as §2

[19] = tested on: T-47D; conditions: Homo sapiens, T47D, 48 h, read-out: growth percent
How it was run: as §1

[20] = tested on: SW-620; conditions: Homo sapiens, SW-620, 48 h, read-out: growth percent
How it was run: as §1

[21] = tested on: NCI-H522; conditions: Homo sapiens, NCI-H522, 48 h, read-out: growth percent
How it was run: as §2

[22] = tested on: A549/ATCC; conditions: Homo sapiens, A549, 48 h, read-out: growth percent
How it was run: as §2

[23] = tested on: CAKI-1; conditions: Homo sapiens, CAKI-1, 48 h, read-out: growth percent
How it was run: as §2

[24] = tested on: SK-MEL-2; conditions: Homo sapiens, SK-MEL-2, 48 h, read-out: growth percent
How it was run: as §1

[25] = tested on: SN12C; conditions: Homo sapiens, 48 h, read-out: growth percent
How it was run: as §1

[26] = tested on: HS 578T; conditions: Homo sapiens, 48 h, read-out: growth percent
How it was run: as §2

[27] = tested on: OVCAR-8; conditions: Homo sapiens, OVCAR-8, 48 h, read-out: growth percent
How it was run: as §2

[28] = tested on: SNB-75; conditions: Homo sapiens, SNB-75, 48 h, read-out: growth percent
How it was run: as §1

[29] = tested on: OVCAR-4; conditions: Homo sapiens, OVCAR-4, 48 h, read-out: growth percent
How it was run: as §2

[30] = tested on: SR; conditions: Homo sapiens, 48 h, read-out: growth percent
How it was run: as §1

[31] = tested on: UACC-257; conditions: Homo sapiens, UACC-257, 48 h, read-out: growth percent
How it was run: as §1

[32] = tested on: HOP-62; conditions: Homo sapiens, HOP-62, 48 h, read-out: growth percent
How it was run: as §2

[33] = tested on: K-562; conditions: Homo sapiens, K562, 48 h, read-out: growth percent
How it was run: as §2

[34] = tested on: M14; conditions: Homo sapiens, M14, 48 h, read-out: growth percent
How it was run: as §2

[35] = tested on: RXF 393; conditions: Homo sapiens, RXF 393, 48 h, read-out: growth percent
How it was run: as §2

[36] = tested on: SF-268; conditions: Homo sapiens, SF-268, 48 h, read-out: growth percent
How it was run: as §2

COc1cc(CNC(=O)CCCC/C=C/C(C)C)ccc1OCc1cn(-c2ccc(F)cc2)nn1 [14h, (E)-N-(4-((1-(4-Fluorophenyl)-1H-1,2,3-triazol-4-yl)methoxy)-3-methoxybenzyl)-8-methylnon-6-enamide]
activity at 10 µM [1]: 103% | activity at 10 µM [2]: 120% | activity at 10 µM [3]: 92.2% | activity at 10 µM [4]: 86.4% | activity at 10 µM [5]: 83.7% | activity at 10 µM [6]: 74.2% | activity at 10 µM [7]: 71.9% | activity at 10 µM [8]: 68.4% | activity at 10 µM [9]: 102% | activity at 10 µM [10]: 79.7% | activity at 10 µM [11]: 97.6% | activity at 10 µM [12]: 70.6% | activity at 10 µM [13]: 81.4% | activity at 10 µM [14]: 110% | activity at 10 µM [15]: 96.1% | activity at 10 µM [16]: 103% | activity at 10 µM [17]: 94.5% | activity at 10 µM [18]: 98.8% | activity at 10 µM [19]: 73.8% | activity at 10 µM [20]: 91% | activity at 10 µM [21]: 70.2% | activity at 10 µM [22]: 84.3% | activity at 10 µM [23]: 88.4% | activity at 10 µM [24]: 111% | activity at 10 µM [25]: 82.4% | activity at 10 µM [26]: 77.7% | activity at 10 µM [27]: 71.5% | activity at 10 µM [28]: 83.5% | activity at 10 µM [29]: 82.2% | activity at 10 µM [30]: 76.7% | activity at 10 µM [31]: 90.2% | activity at 10 µM [32]: 84.1% | activity at 10 µM [33]: 68.7% | activity at 10 µM [34]: 94% | activity at 10 µM [35]: 95.3% | activity at 10 µM [36]: 87.2%
